PubChem BioAssay
Results filed as inconclusive are left out. Activity calls are given as the source filed them.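 How the source made its calls, unless noted: active means inhibition over a set limit, the all-compound mean plus 3 SD, in both replicate runs; inconclusive means over that limit in just one replicate run; inactive means at or under that limit in both runs.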

Experiments:
[1] = S. cerevisiae growth inhibition in permissive medium (OD615), pilot counter-assay for S. cerevisiae lifespan shortening project, permissive growth control (AID 705;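 active means growth inhibition above 25% in both replicates, a cutoff set 3 SD above the mean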); details: OD615, 24 h, at 10 µM, active compounds read high
In short: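 Material: engineered DeaD yeast; Compound: one dose 10 µM, DMSO 0.25% final; Detection: absorbance (optical density) at 615 nm; Buffer or medium: permissive raffinose/galactose medium; Timing: 24 h exposure, 30 °C.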

[2] = S. cerevisiae growth inhibition in restrictive medium, OD615, pilot screen, restrictive growth control, yeast lifespan reduction project (AID 706;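 active means growth inhibition above a set limit, 3 SD over mean compound inhibition, in both replicates, cut at about 43% in these data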;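 further: modified DeaD lifespan yeast strain shifted to restrictive glucose medium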); details: OD615, 48 h, at 10 µM, active compounds read high
In short: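 Buffer or medium: restrictive glucose medium (CSMM-D); test system: modified S. cerevisiae; doses: single dose of 10 µM compound final, 0.25% DMSO; schedule: 48 h compound exposure at 30 °C; detection: absorbance (optical density) measured at 615 nm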

[3] = doxorubicin toxicity protection in MRP-1 cells – H69AR cells, CellTiter-Glo, duplicate, MRP-1 activator project, pilot screen (AID 807;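 active means viability increase at or above a cutoff of the median across tested compounds plus 3 SD, cut at about 8.5% in these data, passing the limit was not always enough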;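 further: compound pretreatment 18-22 h then 72 h combined with doxorubicin; 0% = doxorubicin alone and 100% = vehicle without doxorubicin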); details: H69AR viability with doxorubicin, CellTiter-Glo luminescence; at 10 µM; active compounds read high
[4] = viability of HCT116 without oncogenic beta-catenin – human colon tumor cells, pilot screen (AID 823;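 active means cell viability at or below a set limit in both duplicate runs, the limit being the all-compound median minus 4 SD, cut at about 23% in these data, passing the limit was not always enough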;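 further: 0% = wells killed by 20 µM Hyamine and 100% = untreated DMSO cell wells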); details: HCT116 beta-catenin knockout viability, CellTiter-Glo, 60 h; at 10 µM; active compounds read low
[5] = viability of PTEN-null HCT116 cells – cell-based, HCT116 clonal line, CellTiter-Glo, pilot screen (AID 824;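 active means viability at or below 27.92% in each of two runs, the all-compound median minus 4 SD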;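 further: 0% = 20 µM Hyamine control and 100% = vehicle cell control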); details: HCT116 PTEN-deleted viability, 60 h, at 10 µM, active compounds read low
[6] = RAM pathway blockade in budding yeast – dse1pr::URA3 reporter, 5-FOA selection, pilot screen (AID 869);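 further: 0% = DMSO wells with no growth and 100% = 10 µM 1-NA-PP1 with full growth; RAM network block rescues cells from 5-FOA so hits raise OD615 growth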; details: S. cerevisiae dse1pr::URA3 5-FOA growth, OD615, 2 d; at 10 µM; active compounds read high; strain carries analog-sensitive mutant Cbk1 kinase
[7] = RAM signaling pathway blockade in yeast – S. cerevisiae, Pdr1DBD-CYC8 efflux-inhibited sensitized strain, primary screen (AID 1298;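 active means RAM network inhibition above 8.4% in each of two replicates, 3 SD over the compound average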;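 further: 0% = DMSO untreated cells without growth and 100% = 10 µM 1-NA-PP1 full growth; higher means more yeast growth rescued from 5-FOA killing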); details: S. cerevisiae cbk1-as DSE1-URA3 strain, 5-FOA growth OD615, 2 d; at 50 µM; active compounds read high

With `CC(=O)C1=C(C)NC(SCC(=O)c2ccc(C)cc2)=C(C#N)C1c1ccco1` (stereo not drawn) the growth inhibition [1] was -5.27% (inactive), the growth inhibition [2] was 32.5% (inactive) and the viability increase [3] was -6.5% (inactive). For the same molecule, the viability [4] was 49.2% (inactive), the viability [5] was 52.7% (inactive) and the inhibition [6] was 4.71% (inactive). For the same molecule, the RAM network inhibition [7] was 2.93% (inactive).

For `CCn1cc(C(=O)N2CCn3c(nc4ccccc43)C2)c(=O)c2ccc(C)nc21`, the growth inhibition [1] was -10.2% (inactive), the growth inhibition [2] was -4.84% (inactive) and the viability increase [3] was -2.81% (inactive). For the same molecule, the viability [4] was 104% (inactive), the viability [5] was 94.3% (inactive) and the inhibition [6] was 2.08% (inactive). For the same molecule, the RAM network inhibition [7] was 0.07% (inactive).

With `CN(C)c1ccc(S(=O)(=O)c2ccc(Cl)cc2)cc1` the growth inhibition [1] was 2.13% (inactive), the growth inhibition [2] was 16.1% (inactive) and the viability increase [3] was -1.11% (inactive). The viability [4] was 103% (inactive), the viability [5] was 100% (inactive) and the inhibition [6] was 1.79% (inactive). For the same molecule, the RAM network inhibition [7] was 5.79% (inactive).

In the case of `CCOC(=O)c1ccc2[nH]c(C)cc(=O)c2c1`, the growth inhibition [1] is reported as -1.86% (inactive), the growth inhibition [2] is reported as 1.21% (inactive) and the viability increase [3] is reported as -0.4% (inactive). For the same molecule, the viability [4] was 98% (inactive), the viability [5] was 98% (inactive) and the inhibition [6] was 1.35% (inactive). The RAM network inhibition [7] was 9.46% (inactive).

In the case of `NC(=O)C1CCN(C(=O)c2cnn(-c3ccccc3)c2NC(=O)c2ccco2)CC1`, the growth inhibition [1] is reported as -2.77% (inactive), the growth inhibition [2] is reported as 1.08% (inactive) and the viability increase [3] is reported as -4.39% (inactive). The viability [4] was 99.7% (inactive), the viability [5] was 98.8% (inactive) and the inhibition [6] was 1.67% (inactive). For the same molecule, the RAM network inhibition [7] was 5.39% (inactive).

In the case of `CCOc1ccc(-c2nnc(-c3ccco3)o2)cc1`, the growth inhibition [1] is reported as -1.61% (inactive), the growth inhibition [2] is reported as 5.67% (inactive) and the viability increase [3] is reported as 1.72% (inactive). The viability [4] was 94.5% (inactive), the viability [5] was 101% (inactive) and the inhibition [6] was 0.695% (inactive). For the same molecule, the RAM network inhibition [7] was 2.38% (inactive).

For `Cn1c(=O)oc2cc(S(=O)(=O)N3CCCC(C(=O)N4CCc5ccccc5C4)C3)ccc21` (stereo not drawn), the growth inhibition [1] was 1.16% (inactive), the growth inhibition [2] was -8.79% (inactive) and the viability increase [3] was -2.62% (inactive). For the same molecule, the viability [4] was 87.8% (inactive), the viability [5] was 84.9% (inactive) and the inhibition [6] was 1.8% (inactive). For the same molecule, the RAM network inhibition [7] was -0.89% (inactive).

In the case of `COc1ccccc1NC1C=CS(=O)(=O)C1` (stereo not drawn), the growth inhibition [1] is reported as -1.03% (inactive), the growth inhibition [2] is reported as 0.12% (inactive) and the viability increase [3] is reported as -2.42% (inactive). For the same molecule, the viability [4] was 99.5% (inactive), the viability [5] was 94.4% (inactive) and the inhibition [6] was 0.335% (inactive). The RAM network inhibition [7] was 4.65% (inactive).

In the case of `Cc1cccn2c(=O)c3cc(C(=O)NCCN4CCOCC4)c(=N)n(CCc4ccccc4)c3nc12`, the growth inhibition [1] is reported as -0.895% (inactive), the growth inhibition [2] is reported as -4.73% (inactive) and the viability increase [3] is reported as -5.8% (inactive). The viability [4] was 5.75% (active), the viability [5] was 12.8% (active) and the inhibition [6] was 1.02% (inactive). For the same molecule, the RAM network inhibition [7] was 2.73% (inactive).

For `CCCC(=O)NCCCc1nc2ccccc2n1C(C)C`, the growth inhibition [1] was -18.1% (inactive), the growth inhibition [2] was -23.6% (inactive) and the viability increase [3] was 1.18% (inactive). The viability [4] was 102% (inactive), the viability [5] was 96.2% (inactive) and the inhibition [6] was 1.66% (inactive). The RAM network inhibition [7] was 3.95% (inactive).

With `COc1ccc(S(=O)(=O)N2CCN(C)CC2)cc1C` the growth inhibition [1] was -15.1% (inactive), the growth inhibition [2] was -4% (inactive) and the viability increase [3] was 1.37% (inactive). The viability [4] was 88.4% (inactive), the viability [5] was 92.1% (inactive) and the inhibition [6] was 3.29% (inactive). For the same molecule, the RAM network inhibition [7] was 3.02% (inactive).

For `CCC(C)NC(=O)CS(=O)Cc1nc(-c2cccc(C)c2)oc1C` (stereo not drawn), the growth inhibition [1] was -12.9% (inactive), the growth inhibition [2] was -5.66% (inactive) and the viability increase [3] was -1.72% (inactive). The viability [4] was 99.4% (inactive), the viability [5] was 88.2% (inactive) and the inhibition [6] was 1.52% (inactive). For the same molecule, the RAM network inhibition [7] was 4.65% (inactive).

With `CCCc1cc(C(=O)Nc2sc(C(C)=O)c(C)c2C(=O)OCC)no1` the growth inhibition [1] was -18.8% (inactive), the growth inhibition [2] was -30.5% (inactive) and the viability increase [3] was -4.9% (inactive). The viability [4] was 86.2% (inactive), the viability [5] was 78.4% (inactive) and the inhibition [6] was 1.46% (inactive). For the same molecule, the RAM network inhibition [7] was 3.25% (inactive).

In the case of `CCCCNC(=O)CCCn1c(=O)[nH]c2ccc(Br)cc2c1=O`, the growth inhibition [1] is reported as -13% (inactive), the growth inhibition [2] is reported as -18% (inactive) and the viability increase [3] is reported as -0.78% (inactive). For the same molecule, the viability [4] was 97.9% (inactive), the viability [5] was 92.7% (inactive) and the inhibition [6] was 0.635% (inactive). For the same molecule, the RAM network inhibition [7] was 1.08% (inactive).

For `N=C1C(c2nc3ccccc3c(=O)[nH]2)=C(O)CN1CCc1ccccc1`, the growth inhibition [1] was 2.17% (inactive), the growth inhibition [2] was -7.82% (inactive) and the viability increase [3] was -3.19% (inactive). For the same molecule, the viability [4] was 93.6% (inactive), the viability [5] was 87.2% (inactive) and the inhibition [6] was 0.995% (inactive). The RAM network inhibition [7] was 3.92% (inactive).

For `OC(COc1ccccc1)Cn1cc(Br)cn1` (stereo not drawn), the growth inhibition [1] was -3.63% (inactive), the growth inhibition [2] was -8.39% (inactive) and the viability increase [3] was -0.64% (inactive). The viability [4] was 106% (inactive), the viability [5] was 96.1% (inactive) and the inhibition [6] was 1.23% (inactive). The RAM network inhibition [7] was 0.93% (inactive).

In the case of `COc1ccc(C2CC(c3cccc(OC)c3)n3nc(N)nc3N2)cc1` (stereo not drawn), the growth inhibition [1] is reported as -5.42% (inactive), the growth inhibition [2] is reported as 9.84% (inactive) and the viability increase [3] is reported as 1.37% (inactive). For the same molecule, the viability [4] was 100% (inactive), the viability [5] was 92.7% (inactive) and the inhibition [6] was 2.04% (inactive). For the same molecule, the RAM network inhibition [7] was -1.58% (inactive).

In the case of `Cn1c(=O)oc2cc(S(=O)(=O)N3CCCC(C(=O)NCc4cccs4)C3)ccc21` (stereo not drawn), the growth inhibition [1] is reported as 2.14% (inactive), the growth inhibition [2] is reported as 2.64% (inactive) and the viability increase [3] is reported as -1.73% (inactive). The viability [4] was 100% (inactive), the viability [5] was 93.4% (inactive) and the inhibition [6] was 2.51% (inactive). The RAM network inhibition [7] was 6.45% (inactive).

For `CC1CCc2nn(CC(=O)NCCC3=CCCCC3)cc2C1` (stereo not drawn), the growth inhibition [1] was 4.45% (inactive), the growth inhibition [2] was -4.16% (inactive) and the viability increase [3] was -1.4% (inactive). For the same molecule, the viability [4] was 101% (inactive), the viability [5] was 94.5% (inactive) and the inhibition [6] was 0.595% (inactive). For the same molecule, the RAM network inhibition [7] was 0.3% (inactive).

For `COc1cc(OC)c(Cl)cc1N`, the growth inhibition [1] was -8.61% (inactive), the growth inhibition [2] was -16.7% (inactive) and the viability increase [3] was -2.54% (inactive). The viability [4] was 98% (inactive), the viability [5] was 95.7% (inactive) and the inhibition [6] was 1.47% (inactive). For the same molecule, the RAM network inhibition [7] was 2.8% (inactive).

For `CC(C)=C1SC(N2CCN(Cc3ccccc3)CC2)=NC1=O`, the growth inhibition [1] was -6.78% (inactive), the growth inhibition [2] was -0.855% (inactive) and the viability increase [3] was -2.86% (inactive). The viability [4] was 94.9% (inactive), the viability [5] was 97.5% (inactive) and the inhibition [6] was 0.52% (inactive). The RAM network inhibition [7] was 4.6% (inactive).

In the case of `OCCCc1nc2n(n1)C(c1ccccc1)C=C(c1ccccc1)N2` (stereo not drawn), the growth inhibition [1] is reported as -7.07% (inactive), the growth inhibition [2] is reported as 1.69% (inactive) and the viability increase [3] is reported as -2.67% (inactive). The viability [4] was 97.1% (inactive), the viability [5] was 89.1% (inactive) and the inhibition [6] was 0.59% (inactive). For the same molecule, the RAM network inhibition [7] was 0.53% (inactive).

With `Oc1c(C(c2cccs2)N2CCN(c3ccc(F)cc3)CC2)sc2ncnn12` (stereo not drawn) the growth inhibition [1] was 0.78% (inactive), the growth inhibition [2] was -6.24% (inactive) and the viability increase [3] was 13.4% (active). The viability [4] was 105% (inactive), the viability [5] was 90.9% (inactive) and the inhibition [6] was 0.495% (inactive). The RAM network inhibition [7] was 8.63% (inactive).

With `COc1ccccc1N1CCN(C(CNC(=O)C2CCCCC2)c2cccnc2)CC1` (stereo not drawn) the growth inhibition [1] was -3.31% (inactive), the growth inhibition [2] was -3.02% (inactive) and the viability increase [3] was 1.93% (inactive). The viability [4] was 90.1% (inactive), the viability [5] was 94.4% (inactive) and the inhibition [6] was 0.775% (inactive). The RAM network inhibition [7] was 3.85% (inactive).
